Laboratory results from ChEMBL document CHEMBL3108779, “Pyrronazols, metabolites from the myxobacteria Nannocystis pusilla and N. exedens, are unusual chlorinated pyrone-oxazole-pyrroles” (J Nat Prod, 2014).
In brackets after ≈: the same amount, converted by molar mass. Activity calls are given as the source filed them. No cut-off for these calls is given here.

How the values were obtained:
[1] = test system: Aspergillus fumigatus; assay: Antifungal activity against Aspergillus fumigatus DSM 15966 assessed as growth inhibition after 24 to 48 hrs; assay type: functional
Method in brief: (§1)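 Fungi pre-grown at 30 °C and 160 rpm for 24−48 h. Tested by 1:1 serial dilution in 96-well microtiter plates in MYC medium (1.0% glucose, 1.0% phytone peptone, 50 mM HEPES, pH 7.0). MIC was the lowest concentration preventing visible growth.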

[2] = test system: Aspergillus flavus; assay: Antifungal activity against Aspergillus flavus DSM 1959 assessed as growth inhibition after 24 to 48 hrs; assay type: functional
Method in brief: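 Fungus grown at 30 °C, 160 rpm for 24−48 h, then tested by 1:1 serial dilution in MYC medium (1.0% glucose, 1.0% phytone peptone, 50 mM HEPES, pH 7.0) in 96-well plates. MIC read as the lowest concentration preventing visible growth.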

[3] = Antifungal activity against Trichosporon oleaginosus DSM 11815 assessed as growth inhibition after 24 to 48 hrs; assay type: functional; conditions: Cutaneotrichosporon oleaginosum
Method in brief: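 Yeast pre-grown at 30 °C and 160 rpm for 24−48 h, then adjusted to OD548 0.1. Tested by 1:1 serial dilution in 96-well plates in MYC medium (1.0% glucose, 1.0% phytone peptone, 50 mM HEPES, pH 7.0). MIC was the lowest concentration preventing visible growth.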

[4] = test system: Paenibacillus polymyxa; assay: Antibacterial activity against Paenibacillus polymyxa DSM 36 assessed as growth inhibition after 24 to 48 hrs; assay type: functional
[5] = test system: Mucor hiemalis; assay: Antifungal activity against Mucor hiemalis DSM 2656 assessed as growth inhibition after 24 to 48 hrs; assay type: functional; method in brief: as §1
[6] = test system: Wickerhamomyces anomalus; assay: Antifungal activity against Wickerhamomyces anomalus DSM 6766 assessed as growth inhibition after 24 to 48 hrs; assay type: functional
Method in brief: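 Yeast grown at 30 °C, 160 rpm for 24−48 h and adjusted to OD548 0.1, then tested by 1:1 serial dilution in MYC medium (1.0% glucose, 1.0% phytone peptone, 50 mM HEPES, pH 7.0) in 96-well plates. MIC taken as the lowest concentration preventing visible growth.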

[7] = test system: Chromobacterium violaceum; assay: Antibacterial activity against Chromobacterium violaceum DSM 30191 assessed as growth inhibition after 24 to 48 hrs; assay type: functional
[8] = test system: Mycolicibacterium diernhoferi; assay: Antibacterial activity against Mycobacterium diernhoferi DSM 43542 assessed as growth inhibition after 24 to 48 hrs; assay type: functional
[9] = test system: Nocardia sp.; assay: Antibacterial activity against Nocardia sp. DSM 43069 assessed as growth inhibition after 24 to 48 hrs; assay type: functional
[10] = test system: A549; assay: Cytotoxicity against human A549 cells after 5 days by MTT assay; assay type: functional; conditions: A549, 120 h, read-out: LD50 (the source's name)
Method in brief: (§2)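 A549, KB-3-1 and mouse fibroblast L929 cells cultured in DMEM plus 10% FBS at 37 °C, 10% CO2. IC50 determined by MTT assay in 96-well microplates; methanol served as negative control.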

[11] = Cytotoxicity against human KB3-1 cells after 5 days by MTT assay; assay type: functional; conditions: KB 3-1, 120 h, read-out: LD50 (the source's name); method in brief: as §2
[12] = test system: SK-OV-3; assay: Cytotoxicity against human SKOV3 cells after 5 days by MTT assay; assay type: functional; conditions: SK-OV-3, 120 h, read-out: LD50 (the source's name)
Method in brief: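 Human ovarian carcinoma SKOV3 cells maintained in McCoy's medium with 10% FBS, 37 °C, 10% CO2. IC50 obtained from MTT assay in 96-well plates, with methanol as negative control.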

[13] = test system: L929; assay: Cytotoxicity against mouse L929 cells after 5 days by MTT assay; assay type: functional; conditions: L929, 120 h, read-out: LD50 (the source's name); method in brief: as §2
[14] = Cytotoxicity against HUVEC after 5 days by MTT assay; assay type: cell-based; conditions: human, HUVEC cells
Method in brief: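 Nontransformed HUVEC kept in EBM-2 with 10% FBS at 37 °C under 10% CO2. MTT read-out in 96-well plates gives the IC50, with methanol as negative control.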

[15] = test system: Mycobacterium sp.; assay: Antibacterial activity against Mycobacterium sp. DSM 43270 assessed as growth inhibition after 24 to 48 hrs; assay type: functional

| SMILES | MIC [1] | MIC [2] | MIC [3] | MIC [4] | MIC [5] | MIC [6] | MIC [7] | MIC [8] | MIC [9] | CC50 [10] | CC50 [11] | CC50 [12] | CC50 [13] | IC50 at 120 h [14] | MIC ([6]; Hansenula anomala) | MIC [15] |
| --- | --- | --- | --- | --- | --- | --- | --- | --- | --- | --- | --- | --- | --- | --- | --- | --- |
| C[C@@H]1[C@H](O)[C@@H](C)/C=C/C=C/C=C/C=C/C=C/C=C/C=C/[C@H](O[C@@H]2O[C@H](C)[C@@H](O)[C@H](N)[C@@H]2O)C[C@@H]2O[C@](O)(C[C@@H](O)C[C@@H](O)[C@H](O)CC[C@@H](O)C[C@@H](O)CC(=O)O[C@H]1C)C[C@H](O)[C@H]2C(=O)O [AMPHOTERICIN B] | < 0.52 µg/mL | 1 µg/mL (≈ 1.08 µM) |  |  |  |  |  |  |  |  |  |  |  |  |  |  |
| OC[C@H]1O[C@H](Oc2cccc3nc4c(O)cccc4nc23)[C@@H](O)[C@@H]1O | 33.3 µg/mL (≈ 96.7 µM) | inactive | inactive | inactive | inactive | inactive | inactive | 66.6 µg/mL (≈ 193 µM) | inactive |  |  |  |  |  |  |  |
| CN(C)[C@@H]1C(O)=C(C(N)=O)C(=O)[C@@]2(O)C(O)=C3C(=O)c4c(O)cccc4[C@@](C)(O)[C@H]3[C@H](O)[C@@H]12.Cl [OXYTETRACYCLINE HYDROCHLORIDE] |  |  |  | 6.7 µg/mL |  |  |  |  |  |  |  |  |  |  |  |  |
| Oc1cccc2nc3c(O)cccc3nc12 | inactive | inactive | inactive | 66.7 µg/mL (≈ 314 µM) | 33.3 µg/mL (≈ 157 µM) |  | 66.7 µg/mL (≈ 314 µM) | 33.3 µg/mL (≈ 157 µM) | 33.3 µg/mL (≈ 157 µM) | 5.65 µM | 5.81 µM | 2.59 µM | 11.3 µM | 3.81 µM | 33.3 µg/mL (≈ 157 µM) | 66.7 µg/mL (≈ 314 µM) |
| C[C@@H]1[C@H](O)[C@@H](C)/C=C/C=C/CC/C=C/C=C/C=C/C=C/[C@H](O[C@@H]2O[C@H](C)[C@@H](O)[C@H](N)[C@@H]2O)C[C@@H]2O[C@](O)(C[C@@H](O)[C@H](O)CC[C@@H](O)C[C@@H](O)C[C@@H](O)CC(=O)O[C@H]1C)C[C@H](O)[C@H]2C(=O)O.O |  |  |  |  | 2.1 µg/mL |  |  |  |  |  |  |  |  |  | 0.52 µg/mL |  |
| COC1=CC(=O)O[C@H](c2coc(/C(=C/c3ccc(Cl)[nH]3)CO)n2)[C@@H]1C | inactive | inactive | inactive | inactive | 33.3 µg/mL (≈ 91.3 µM) | inactive | inactive | inactive | inactive | > 27.1 µM | > 27.4 µM | > 27.4 µM | > 27.4 µM | > 27.4 µM |  | inactive |
| CN[C@@H]1[C@H](O[C@H]2[C@H](O[C@H]3[C@H](O)[C@@H](O)[C@H](N=C(N)N)[C@@H](O)[C@@H]3N=C(N)N)O[C@@H](C)[C@]2(O)C=O)O[C@@H](CO)[C@H](O)[C@H]1O.CN[C@@H]1[C@H](O[C@H]2[C@H](O[C@H]3[C@H](O)[C@@H](O)[C@H](N=C(N)N)[C@@H](O)[C@@H]3N=C(N)N)O[C@@H](C)[C@]2(O)C=O)O[C@@H](CO)[C@H](O)[C@H]1O.O=S(=O)(O)O.O=S(=O)(O)O.O=S(=O)(O)O [STREPTOMYCIN SULFATE] |  |  | 0.1 µg/mL |  |  |  | 2.1 µg/mL | < 0.52 µg/mL | < 0.52 µg/mL |  |  |  |  |  |  | 2.1 µg/mL |
